Laboratory results published in ChEMBL document CHEMBL5033998, “Discovery of DDO-2213 as a Potent and Orally Bioavailable Inhibitor of the WDR5-Mixed Lineage Leukemia 1 Protein-Protein Interaction for the Treatment of MLL Fusion Leukemia” (J Med Chem, 2021).

Legend:
[1] = target: T1, Histone-lysine N-methyltransferase EHMT2 (Homo sapiens, UniProt Q96KQ7); test: Inhibition of G9a (unknown origin) assessed as effect on H3K9 methylation incubated for 30 mins by Alphascreen assay
T1 sequence (Q96KQ7 whole entry): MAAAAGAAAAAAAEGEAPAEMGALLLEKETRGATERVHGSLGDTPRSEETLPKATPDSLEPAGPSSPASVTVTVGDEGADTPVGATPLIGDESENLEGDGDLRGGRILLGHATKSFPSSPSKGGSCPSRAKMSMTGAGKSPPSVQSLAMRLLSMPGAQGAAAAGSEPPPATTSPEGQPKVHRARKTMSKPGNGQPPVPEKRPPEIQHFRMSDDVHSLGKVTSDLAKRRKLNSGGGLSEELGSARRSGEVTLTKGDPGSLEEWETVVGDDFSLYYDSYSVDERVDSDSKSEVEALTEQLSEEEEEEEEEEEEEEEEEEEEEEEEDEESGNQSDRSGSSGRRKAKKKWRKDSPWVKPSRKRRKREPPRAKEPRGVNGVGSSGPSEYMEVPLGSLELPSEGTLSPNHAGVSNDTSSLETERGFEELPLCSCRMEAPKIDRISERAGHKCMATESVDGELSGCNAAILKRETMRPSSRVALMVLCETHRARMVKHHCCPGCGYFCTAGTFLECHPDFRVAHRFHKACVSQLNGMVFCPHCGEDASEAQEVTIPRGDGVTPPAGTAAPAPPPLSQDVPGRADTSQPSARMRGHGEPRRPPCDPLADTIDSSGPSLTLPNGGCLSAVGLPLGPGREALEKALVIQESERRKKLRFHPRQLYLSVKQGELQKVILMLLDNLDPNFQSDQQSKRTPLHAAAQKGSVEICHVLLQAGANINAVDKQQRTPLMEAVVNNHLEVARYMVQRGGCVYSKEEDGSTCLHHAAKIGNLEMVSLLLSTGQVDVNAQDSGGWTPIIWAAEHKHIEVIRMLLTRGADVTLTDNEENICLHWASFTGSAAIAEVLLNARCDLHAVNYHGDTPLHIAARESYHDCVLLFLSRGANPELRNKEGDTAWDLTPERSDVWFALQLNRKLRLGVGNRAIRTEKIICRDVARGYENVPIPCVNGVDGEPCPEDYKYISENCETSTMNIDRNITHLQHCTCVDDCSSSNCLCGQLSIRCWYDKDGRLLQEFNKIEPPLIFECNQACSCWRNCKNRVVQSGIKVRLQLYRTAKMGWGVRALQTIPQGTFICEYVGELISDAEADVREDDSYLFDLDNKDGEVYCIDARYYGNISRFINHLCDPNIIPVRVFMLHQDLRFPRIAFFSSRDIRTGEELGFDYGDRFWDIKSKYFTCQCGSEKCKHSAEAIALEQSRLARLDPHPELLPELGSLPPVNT
Outline: (§1)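 AlphaScreen: enzyme, SAM and compound mixed in 10 mM PBS for 30 min at room temperature; acceptor beads and substrate antibody added, 30 min at room temperature, then streptavidin donor beads; read on AlphaScreen reader.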

[2] = target: Histone-lysine N-methyltransferase 2A (Homo sapiens, UniProt Q03164); test: Inhibition of MLL1 (unknown origin) histone methyltransferase activity assessed as inhibition of H3K4 methylation incubated for 30 mins by chemiluminescence assay
[3] = Toxicity in Balb/c nude mouse xenografted with human MV4-11 cells assessed as tolerability at 40 to 120 mg/kg, po administered daily for 21 days relative to control; format: organism-based; conditions: in vivo, 504 h
Outline: (§2)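 Nude BALB/c females bearing MV4-11 xenografts, dosed orally each day for 21 days at 40, 80 or 120 mg/kg, saline vehicle controls (6 mice/group); body weight recorded every other day.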

[4] = target: Histone-lysine N-methyltransferase, H3 lysine-79 specific (Homo sapiens, UniProt Q8TEK3); test: Inhibition of DOT1L (unknown origin) assessed as effect on H3K79 methylation incubated for 30 mins by Alphascreen assay; outline: as §1
[5] = Toxicity in Balb/c nude mouse xenografted with human MV4-11 cells assessed as body weight loss at 40 to 120 mg/kg, po administered daily for 21 days relative to control; format: organism-based; conditions: in vivo, 504 h; outline: as §2

Histone-lysine N-methyltransferase 2A, sequence (Q03164 1-2718 limits assumed): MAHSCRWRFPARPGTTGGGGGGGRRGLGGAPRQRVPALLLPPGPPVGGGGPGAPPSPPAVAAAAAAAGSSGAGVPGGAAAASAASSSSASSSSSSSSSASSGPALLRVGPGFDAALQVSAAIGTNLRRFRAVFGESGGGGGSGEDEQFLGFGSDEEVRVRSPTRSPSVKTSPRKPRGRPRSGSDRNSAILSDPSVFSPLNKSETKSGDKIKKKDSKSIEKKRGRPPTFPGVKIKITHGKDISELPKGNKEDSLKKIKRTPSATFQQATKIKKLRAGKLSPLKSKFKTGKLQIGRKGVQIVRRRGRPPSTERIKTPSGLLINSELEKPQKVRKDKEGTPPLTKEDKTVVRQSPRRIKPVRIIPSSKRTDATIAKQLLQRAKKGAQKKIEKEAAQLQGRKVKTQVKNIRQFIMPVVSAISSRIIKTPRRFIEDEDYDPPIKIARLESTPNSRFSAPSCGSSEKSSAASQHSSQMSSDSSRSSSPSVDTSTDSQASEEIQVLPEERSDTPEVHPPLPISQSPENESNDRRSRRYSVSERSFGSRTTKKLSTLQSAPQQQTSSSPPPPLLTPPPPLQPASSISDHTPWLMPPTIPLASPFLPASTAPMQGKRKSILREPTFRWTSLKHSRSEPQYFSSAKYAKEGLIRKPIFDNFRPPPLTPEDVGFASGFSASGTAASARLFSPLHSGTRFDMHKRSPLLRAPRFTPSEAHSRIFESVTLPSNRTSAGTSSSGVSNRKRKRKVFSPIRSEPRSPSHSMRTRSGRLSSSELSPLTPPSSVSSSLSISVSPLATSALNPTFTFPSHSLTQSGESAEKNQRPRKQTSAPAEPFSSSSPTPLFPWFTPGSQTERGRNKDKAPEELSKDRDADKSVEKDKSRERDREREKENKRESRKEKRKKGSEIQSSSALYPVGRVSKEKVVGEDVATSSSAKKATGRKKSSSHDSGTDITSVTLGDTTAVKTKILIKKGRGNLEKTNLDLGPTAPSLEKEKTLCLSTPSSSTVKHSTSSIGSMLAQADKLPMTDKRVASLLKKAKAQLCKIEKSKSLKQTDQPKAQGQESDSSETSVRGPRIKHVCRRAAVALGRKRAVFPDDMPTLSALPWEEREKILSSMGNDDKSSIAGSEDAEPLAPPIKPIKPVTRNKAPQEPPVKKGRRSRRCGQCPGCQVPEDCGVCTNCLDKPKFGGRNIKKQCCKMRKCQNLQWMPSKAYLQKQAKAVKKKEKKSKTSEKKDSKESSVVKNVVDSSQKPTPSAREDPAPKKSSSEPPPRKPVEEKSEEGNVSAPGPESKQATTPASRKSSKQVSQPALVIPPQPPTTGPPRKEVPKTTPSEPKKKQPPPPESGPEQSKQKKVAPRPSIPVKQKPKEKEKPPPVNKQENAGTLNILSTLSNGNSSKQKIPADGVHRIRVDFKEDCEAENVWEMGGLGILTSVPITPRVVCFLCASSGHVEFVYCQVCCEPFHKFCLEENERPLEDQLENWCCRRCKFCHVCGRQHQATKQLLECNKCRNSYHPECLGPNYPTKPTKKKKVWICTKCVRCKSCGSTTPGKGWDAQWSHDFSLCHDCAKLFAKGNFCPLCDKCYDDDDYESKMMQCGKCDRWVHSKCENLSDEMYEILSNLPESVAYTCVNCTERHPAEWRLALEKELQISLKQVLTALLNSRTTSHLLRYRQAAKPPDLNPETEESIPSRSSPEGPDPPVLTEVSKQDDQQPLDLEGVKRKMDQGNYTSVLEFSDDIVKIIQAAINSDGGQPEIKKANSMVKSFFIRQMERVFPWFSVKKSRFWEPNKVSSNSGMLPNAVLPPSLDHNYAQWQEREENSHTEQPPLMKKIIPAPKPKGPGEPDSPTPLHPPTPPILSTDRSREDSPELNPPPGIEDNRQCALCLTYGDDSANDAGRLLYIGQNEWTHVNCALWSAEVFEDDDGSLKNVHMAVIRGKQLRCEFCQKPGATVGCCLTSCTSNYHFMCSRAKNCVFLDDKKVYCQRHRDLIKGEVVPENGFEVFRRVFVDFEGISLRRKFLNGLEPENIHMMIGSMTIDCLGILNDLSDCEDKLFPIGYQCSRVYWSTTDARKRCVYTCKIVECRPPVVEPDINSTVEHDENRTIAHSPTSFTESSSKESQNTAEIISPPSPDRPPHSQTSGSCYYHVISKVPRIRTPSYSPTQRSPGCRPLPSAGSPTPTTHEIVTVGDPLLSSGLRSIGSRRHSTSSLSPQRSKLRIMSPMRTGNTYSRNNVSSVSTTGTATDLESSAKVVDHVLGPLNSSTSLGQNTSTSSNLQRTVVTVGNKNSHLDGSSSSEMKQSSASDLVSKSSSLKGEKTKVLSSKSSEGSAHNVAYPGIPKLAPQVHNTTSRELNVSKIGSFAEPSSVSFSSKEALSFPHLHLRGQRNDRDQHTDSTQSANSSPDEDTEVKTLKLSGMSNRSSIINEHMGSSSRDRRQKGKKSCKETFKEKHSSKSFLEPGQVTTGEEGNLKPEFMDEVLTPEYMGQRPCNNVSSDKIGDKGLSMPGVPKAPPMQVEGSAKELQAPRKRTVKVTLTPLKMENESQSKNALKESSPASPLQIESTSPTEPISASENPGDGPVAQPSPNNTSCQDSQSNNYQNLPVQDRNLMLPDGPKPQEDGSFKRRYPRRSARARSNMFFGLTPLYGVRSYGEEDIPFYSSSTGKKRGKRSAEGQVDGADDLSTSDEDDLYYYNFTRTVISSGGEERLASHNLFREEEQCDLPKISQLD
Histone-lysine N-methyltransferase 2A, sequence (Q03164 2719-3969 limits assumed): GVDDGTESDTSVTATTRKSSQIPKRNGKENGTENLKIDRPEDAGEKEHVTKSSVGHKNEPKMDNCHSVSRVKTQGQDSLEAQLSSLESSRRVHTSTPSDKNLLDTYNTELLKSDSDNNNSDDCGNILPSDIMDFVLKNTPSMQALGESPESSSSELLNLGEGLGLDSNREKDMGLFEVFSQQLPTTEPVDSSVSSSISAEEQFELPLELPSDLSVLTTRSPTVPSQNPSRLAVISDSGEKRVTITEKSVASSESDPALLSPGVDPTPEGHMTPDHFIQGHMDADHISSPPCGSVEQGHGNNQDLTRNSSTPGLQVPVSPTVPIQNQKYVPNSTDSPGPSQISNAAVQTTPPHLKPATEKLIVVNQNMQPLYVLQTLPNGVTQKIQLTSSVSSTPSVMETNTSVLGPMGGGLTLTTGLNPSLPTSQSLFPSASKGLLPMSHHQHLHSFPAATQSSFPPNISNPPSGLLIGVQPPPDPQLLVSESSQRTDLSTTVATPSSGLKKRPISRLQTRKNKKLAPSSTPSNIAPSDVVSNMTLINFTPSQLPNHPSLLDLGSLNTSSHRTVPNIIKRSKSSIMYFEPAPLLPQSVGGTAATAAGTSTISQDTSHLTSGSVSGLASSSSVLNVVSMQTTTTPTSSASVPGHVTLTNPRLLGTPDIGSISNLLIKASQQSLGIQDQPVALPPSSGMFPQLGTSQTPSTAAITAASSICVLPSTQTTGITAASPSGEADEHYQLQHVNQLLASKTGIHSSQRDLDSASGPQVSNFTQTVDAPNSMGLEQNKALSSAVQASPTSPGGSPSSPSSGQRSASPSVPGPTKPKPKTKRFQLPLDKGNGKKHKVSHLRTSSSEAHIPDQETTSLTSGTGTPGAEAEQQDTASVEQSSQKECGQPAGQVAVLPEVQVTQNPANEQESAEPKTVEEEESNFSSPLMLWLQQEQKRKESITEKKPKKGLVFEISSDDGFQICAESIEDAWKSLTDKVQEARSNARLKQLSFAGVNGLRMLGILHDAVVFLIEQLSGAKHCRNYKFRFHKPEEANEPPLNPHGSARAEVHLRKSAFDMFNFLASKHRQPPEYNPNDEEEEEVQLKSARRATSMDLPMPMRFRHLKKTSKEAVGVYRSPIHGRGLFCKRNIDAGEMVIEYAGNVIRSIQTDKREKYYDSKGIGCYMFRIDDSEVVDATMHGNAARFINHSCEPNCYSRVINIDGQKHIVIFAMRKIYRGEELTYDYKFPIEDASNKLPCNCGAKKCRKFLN

- IC50 [1]: > 100 µM
- IC50 [2]: 0.78 µM
- IC50 [4]: > 100 µM
SMILES: CN1CCN(c2cc(F)c(-c3ccc(C(=O)N(C)C)cc3)cc2Nc2ncnc(Cl)c2N)CC1
- Activity [3]: Non-Toxic
- Activity [5]: Non-Toxic
